Experimental data as given in article PMC7008087 (Biochimica et biophysica acta. Molecular cell research, 2019).

What was measured:
H441 and Calu-3 cells = assay: Cell-proliferation, H441 and Calu-3 reported together; format: cell-based, human; conditions: for effect on Bn-stimulated increase in cell-proliferation: H441 and Calu-3 cells, Bn 1 μM, 24 hr, CCK-8 and MTS
EGFR = EGFR phosphorylation; format: cell-based, human; conditions: for EC50, EGFR phosphorylation: mean ± SEM of three independent experiments
Method in brief: (§1)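 H441 or H2087 cells at 80% confluence were serum-starved overnight, then given Bn (0.1-100 nM) or NRG-1 (0.1-100 ng/mL) for 3 min. Cells were lysed in RIPA buffer (pH 7.6) and protein was measured by BCA. Lysates were run on a 4–20% gel and blotted for phospho-EGFR Tyr1068, HER2 Tyr1248 and HER3 Tyr1289, with tubulin as loading control. Bands were read by densitometry as % basal; mean ± SEM, ≥3 experiments.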

HER3/HER2 = HER3/HER2 heterodimerization; format: cell-based, human; conditions: H441 and Calu-3 cells; 100 nM Bn or 100 ng/mL NRG-1
Method in brief: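 Serum-starved H441 and Calu-3 cells received no addition, 100 nM Bn or 100 ng/mL NRG-1. RIPA lysate (800 μg protein) was incubated with anti-HER3 antibody for 1 hr at 4 °C, then with protein A/G agarose overnight at 4 °C. Beads were washed five times in RIPA and boiled in Laemmli buffer. Partners were detected by Western blot, with tubulin from whole-cell extract as loading control; values are given as ratio to control.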

HER3 = HER3 (Homo sapiens, UniProt P21860); assay: HER3 phosphorylation; format: cell-based; conditions: for EC50, HER3 phosphorylation: mean ± SEM of three independent experiments
Method in brief: as §1

EGFR, HER2, and HER3 = assay: EGFR, HER2 and HER3 phosphorylation reported together; format: cell-based, human
Method in brief: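 Time course: serum-starved (overnight) H441, H2087 or Calu-3 cells were stimulated with Bn 100 nM or NRG-1 100 ng/mL for 3-60 min. Cells were lysed in RIPA and blotted for phospho-EGFR (Tyr1068), HER2 (Tyr1248) and HER3 (Tyr1289) using primary antibodies at 1:1000 overnight at 4 °C. Tubulin served as loading control, and background-subtracted densitometry was expressed as % of basal.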

Akt = Akt phosphorylation; format: cell-based, human
HER3/EGFR = HER3/EGFR heterodimerization; format: cell-based, human; conditions: H441 and Calu-3 cells; 100 nM Bn or 100 ng/mL NRG-1
Method in brief: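 Serum-starved (overnight) 80%-confluent cells treated with test peptide (100 nM) or reference ligand (100 ng/mL); lysed in RIPA (pH 7.6), sonicated, cleared. 800 μg protein with anti-HER3 antibody, 1 hr at 4 °C, then protein A/G agarose overnight at 4 °C; five RIPA washes. Immunoblotted for partner receptors by chemiluminescence; background-subtracted densitometry as ratio to untreated control; whole-extract tubulin as loading control.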

p44/42 = p44/42 MAPK phosphorylation; format: cell-based, human
HER2 = HER2 phosphorylation; format: cell-based, human; conditions: for EC50, HER2 phosphorylation: mean ± SEM of three independent experiments
Method in brief: as §1

[1] = Wortmannin 1 μM or LY294002 10 μM
[2] = H441 cells, NRG-1 0.1-100 ng/mL, 3 min
[3] = H2087 cells, 100 nM Bn or 100 ng/mL NRG-1, 3 min
[4] = H441 cells, dose-response, 3 min, Bn 100 nM maximal, NRG-1 0.1-100 ng/mL
[5] = Calu-3 cells, Bn 100 nM or NRG-1 100 ng/mL

O=c1cc(N2CCOCC2)oc2c(-c3ccccc3)cccc12 [LY294002]
effect on Bn-stimulated increase in cell-proliferation (H441 and Calu-3 cells; [1]): no significant effect

neuregulin-1 [NRG-1]
EC50, EGFR phosphorylation (EGFR; [2]): 4.9 ± 0.9 ng/mL | maximum EGFR phosphorylation (fold increase) (EGFR; [3]): 5.2 fold | EC50, EGFR phosphorylation (EGFR; H2087 cells, NRG-1, 3 min): 9.7 ± 1.3 ng/mL | HER3/HER2 heterodimerization (HER3/HER2): HER3/HER2 heterodimerization in both cell-lines | phosphorylation of HER3 maintained at 60 minutes (fold increase) (HER3; H441 cells, NRG-1 100 ng/mL, 60 minutes, p < 0.05 vs. control): 20 fold | maximal HER3 phosphorylation (fold increase) (HER3; [4]): 44 fold | HER3 phosphorylation (fold increase) (HER3; [3]): 21 fold | duration of HER3 phosphorylation (HER3; H2087 cells, NRG-1 100 ng/mL): prolonged phosphorylation | stimulation time of maximum EGFR, HER2 and HER3 phosphorylation (EGFR, HER2, and HER3; [5]): 30 to 60 min | maximal stimulation compared with Bn (EGFR, HER2, and HER3; H441, H2087 and Calu-3 cells, Bn 100 nM, NRG-1 100 ng/mL): greater than that seen with Bn | time of maximum phosphorylation of EGFR, HER2, and HER3 (EGFR, HER2, and HER3; H441 cells, Bn 100 nM or NRG-1 100 ng/mL): 3 min | time of maximum phosphorylation of Akt (Akt; H441, H2087 and Calu-3 cells, NRG-1 100 ng/mL): 60 min | HER3/EGFR heterodimerization (HER3/EGFR): induced HER3/EGFR | phosphorylation of p44/42 at 60 minutes (p44/42; [5]): still present | stimulation time of maximum phosphorylation of p44/42 (p44/42; H441, H2087 and Calu-3 cells, Bn 100 nM or NRG-1 100 ng/mL): 15 min | phosphorylation of p44/42 at 60 minutes (p44/42; H441 and H2087 cells, Bn 100 nM or NRG-1 100 ng/mL): not maintained at 60 minutes | EC50, HER2 phosphorylation (HER2; [2]): 16.3 ± 3.4 ng/mL | maximal HER2 phosphorylation (fold increase) (HER2; [4]): 34 fold | HER2 phosphorylation (fold increase) (HER2; [3]): 22 fold | duration of HER2 phosphorylation (HER2; H2087 cells, NRG-1 100 ng/mL): prolonged phosphorylation | EC50, HER2 phosphorylation (HER2; H2087 cells, NRG-1, 3 min): 7.8 ± 2.0 ng/mL

COC[C@H]1OC(=O)c2coc3c2[C@@]1(C)C1=C(C3=O)[C@@H]2CCC(=O)[C@@]2(C)C[C@H]1OC(C)=O [Wortmannin, wortmannin]
effect on Bn-stimulated increase in cell-proliferation (H441 and Calu-3 cells; [1]): no significant effect

COc1cc2ncnc(Nc3ccc(F)c(Cl)c3)c2cc1OCCCN1CCOCC1 [gefitinib]
effect on Bn-induced increment of Akt phosphorylation (Akt): no significant inhibitory effect | activity at 10 µg/mL (Akt; Homo sapiens, NCI-H441, read-out: basal phosphorylation of Akt (% of control)): 79% | effect on Bn-stimulated increase in cell-proliferation (H441 and Calu-3 cells; gefitinib 10 μg/mL): no effect | activity at 10 µg/mL (H441 and Calu-3 cells; Homo sapiens, 24 h, read-out: basal stimulation (% of control)): 36 to 45% | effect on Bn-stimulated phosphorylation of p44/42 (p44/42; H441 cells, gefitinib 10 μg/mL or EGFR knockdown, Bn 100 nM, 15 min): did not affect | activity at 10 µg/mL (p44/42; Homo sapiens, NCI-H441, read-out: basal phosphorylation of p44/42 (% of control)): 75%

B1: neuregulin-1 (protein)
chain: TSHLVKCAEKEKTFCVNGGECFMVKDLSNPSRYLCKCPNEFTGDRCQNYVMASFYKHLGIEFMEAEELYQK
modifications: the alternative R&D product is the beta1 ECD (2-246)
EC50, HER3 phosphorylation (HER3; [2]): 14.3 ± 1.7 ng/mL | EC50, HER3 phosphorylation (HER3; H2087 cells, NRG-1, 3 min): 8.1 ± 1.7 ng/mL
